Values joined by “and” are separate entries in the source; they are usually repeats but may differ in a detail not shown here. Equal values may be shown once. The whole screen tested about 200,000 compounds, of which about 2,000 (1%) were called active. For the sample, actives were picked, then their nearest neighbours and some compounds at random. A number with no mark means an inactive call.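 How the source made its calls: active means inhibition above the campaign mean inhibition of all tested compounds plus 3 SD (cut at about 20% in these data); inactive means the rest.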
The compounds below were run against Neuropeptide Y receptor type 1 (Homo sapiens) (UniProt P25929) (assay: blockers of human neuropeptide Y Y1 receptor – cell-based, primary screen (AID 1040;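 further: 0% = DMSO wells given NPY plus isoproterenol and 100% = isoproterenol alone without NPY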)). Conditions: HEK293-CNG Y1 cells, membrane potential fluorescence; at 3.6 µM; hits give high values; NPY at EC95, then isoproterenol.
Summary of the method: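 Test system – HEK293 Y1/CNG channel cell line · Also added – NPY agonist 25 nM, then isoproterenol 1 µM plus Ro 20-1724 25 µM · Compound dosing – one concentration, 3.6 µM, in 0.4% DMSO · Schedule – compound incubation 1 h at room temperature, readout 45 min post-stimulation · Technique – fluorescence, membrane potential probe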

Sequence of Neuropeptide Y receptor type 1 (Homo sapiens) (P25929 whole entry, looked up): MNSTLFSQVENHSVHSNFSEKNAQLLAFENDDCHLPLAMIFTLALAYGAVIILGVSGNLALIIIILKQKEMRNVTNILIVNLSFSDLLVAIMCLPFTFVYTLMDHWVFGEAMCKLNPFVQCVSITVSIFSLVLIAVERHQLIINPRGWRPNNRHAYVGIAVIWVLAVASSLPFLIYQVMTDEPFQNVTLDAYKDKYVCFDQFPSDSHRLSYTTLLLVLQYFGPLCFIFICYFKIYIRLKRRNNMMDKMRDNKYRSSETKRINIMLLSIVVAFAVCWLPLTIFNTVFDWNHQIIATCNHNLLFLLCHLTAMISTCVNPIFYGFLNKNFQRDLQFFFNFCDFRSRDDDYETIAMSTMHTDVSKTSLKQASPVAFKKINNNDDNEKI

Structure (SMILES)	inhibition
C=CCSc1nc2c(c(=O)[nH]1)C(C(C)C)C(C#N)=C(N)O2 (centres undefined)	77.2% (active)
O=C(NCc1ccncc1)NC12CC3CC(CC(C3)C1)C2	-6.14%
COc1ccccc1NC(=O)COC(=O)Cc1ccc(S(=O)(=O)N2CCCCC2)s1	-4.82%
Cc1ccc(CSc2nc3[nH]ncc3c(=O)[nH]2)cc1	7.17%
Cc1ccc(C)c2[nH]c(=O)c(CCNC(=O)c3cccs3)cc12	1.69%
CCCCOC(=O)Nc1sc2nc(C)cc(C)c2c1-n1cccc1	2.5%
COc1ccc(C(=O)Nc2c(Cl)cc(Cl)cc2C(=O)N2CCC(C)CC2)cc1	7.28%
COc1ccc(C2Nc3ccccc3C(=O)N2c2ccc(F)cc2)cc1Cn1nnc2ccccc21 (centres undefined)	-0.97%
COc1cc(SC)ccc1C(=O)Nc1cc(C)ccn1	4.33%
O=C(CCC(=O)OCc1ccc(Cl)cc1)Nc1ccccc1	-2.82%
CCS(=O)(=O)n1nc(-c2ccccc2)nc1SCc1ccccc1	28.2% (active)
O=C(O)CCc1nc2cc(Cl)ccc2n(Cc2ccccc2)c1=O	5.7%
Cc1ccc(C(=O)NC(=S)Nc2ccc(N3CCOCC3)cc2)cc1	-3.91%
O=c1c2ccccc2c(-c2ccc(F)cc2)nn1-c1ccc(C(F)(F)F)cc1	21.4% (active)
Nc1ccc(Cl)c(S(=O)(=O)Nc2ccccc2Cl)c1	-0.95%
Cc1cnc(C(=O)OCC(=O)NCCCc2ccccc2)cn1	2.73%
Fc1ccccc1Cn1cnc(NC(=S)NCCc2ccccc2)n1	0.55%
O=C(Nc1ccccc1N1CCCCC1)c1cccc(F)c1	13.7%
O=C(O)CCC(=O)Nc1nc2ccc([N+](=O)[O-])cc2s1	-1.24%
Cc1ccc(C(=O)C[n+]2cc(-c3ccccc3)n3c2CCCCC3)cc1	30.8% (active) and 55.8% (active)
COc1ccc(NC(=O)/C(C#N)=C\c2cc(OC)c(OCc3ccc(C(=O)O)cc3)cc2Br)cc1	2.86%
O=C(OCc1cc(Cl)ccc1OC(F)F)c1cccnc1	-0.25%
CCOC(=O)c1[nH]c2c(c1C)C(=O)CC(c1ccc(N(C)C)cc1)C2 (centres undefined)	6.58%
CC(C)Cn1c(CN(Cc2ccccc2)Cc2ccccc2)nc2c1c(=O)n(C)c(=O)n2C	13.4%

Structure (SMILES)	inhibition
CC(=O)OC(C)C[N+](C)(C)C (centres undefined)	25.2% (active)
CCC1CCCCN1C(=O)CSc1nc2c(c(=O)n(C)c(=O)n2C)n1C (centres undefined)	4.16%
CCOc1cccc(OCCCOc2cccc3cccnc23)c1	1.99%
Cc1cccc(OCC(=O)Nc2ccccc2F)c1	5.47%
COc1cc(OC)cc(-c2nnc(SCC(=O)Nc3ccc(C(=O)O)cc3)s2)c1	-5.61%
Cc1ccc(C(=O)NCC(=O)O)s1	-2.04%
O=C(CN1CCN(c2ncc(C(F)(F)F)cc2Cl)CC1)Nc1ccc2c(c1)OCO2	23.8% (active)
c1ccc(Nc2nc(N3CCOCC3)c3ccccc3n2)cc1	3.28%
Cc1ccc(/C=N/NC(=O)COc2ccccc2-c2ccccc2)cc1	22.8% (active)
COC(=O)C1=C(C)N(c2ccc(C)cc2)/C(=C/c2ccc(O)cc2)C1=O	2.2%
COc1ccc(/C(=N\O)c2nccc3cc(OC)c(OC)cc23)cc1OC	5.85%
O=C(NC(Nc1nc2ccc([N+](=O)[O-])cc2s1)(C(F)(F)F)C(F)(F)F)c1ccccc1	32.9% (active)
O=C(O)/C(=C/c1cccnc1)NC(=O)c1ccccc1	-1.58%
Cc1ccc2nc(-c3ccccn3)cc(C(=O)Nc3ccc4c(c3)OCO4)c2c1	31.6% (active)
OC(COc1cccc(OCC(O)CN2CCCC2)c1)CN1CCCC1 (centres undefined)	6.73%
COc1ccccc1OCc1ccc(C(=O)N2CCN(C)CC2)o1	6.16%
CN(C)CCCO/N=C(\c1ccccc1)c1ccncc1	-1.1%
CSCC[C@H](NC(=O)OC(C)(C)C)C(=O)N/N=C/c1cc2ccc(C)cc2nc1Cl	-2.75%
C=CCOC(=O)C1=C(C)OC(N)=C(C#N)C1c1ccc(F)cc1 (centres undefined)	-1.17%
Cc1cc2nc(-c3ccc(NC(=O)c4cccnc4)cc3)oc2cc1C	29.8% (active)
Cc1nnc(SCC(=O)N2c3ccccc3C(C)(c3ccc(Cl)cc3)CC2(C)C)s1 (centres undefined)	16.7%
Cc1c(/C=N\NC(=O)c2cc3ccccc3o2)c2ccccc2n1C	8.68%
CC(NC(=O)COC(=O)c1ccc(Cl)cc1O)c1ccc(F)cc1 (centres undefined)	-0.49%
Cc1ccc(-n2nc3ccc(NC(=O)/C=C/c4ccco4)cc3n2)cc1C	6.59%

Structure (SMILES)	inhibition
O=C(NCCNc1ccc([N+](=O)[O-])cc1)c1cccc2c(Br)cccc12	10.2%
CS/C(=C\[N+](=O)[O-])Nc1ccc(C)cc1	10.6%
O=C1NC(=Nc2ccc(Cl)cc2)SC1Cc1cccc(Cl)c1Cl (centres undefined)	-1.29%
O=C(CSc1nc2cc3c(cc2c(=O)n1CCC1=CCCCC1)OCO3)NCc1ccco1	26.8% (active)
Cc1cccc2cc(CN(Cc3cccs3)C(=S)NCc3ccco3)c(=O)[nH]c12	-4.05%
COc1ccccc1N1CCN(C(=O)CN(Cc2ccc(Cl)cc2)S(C)(=O)=O)CC1	20.4% (active)
O=C(O)CSc1nccc2ccccc12	21.7% (active)
Cc1ccc(CNC(=O)C2CCCN(S(C)(=O)=O)C2)cc1 (centres undefined)	0.15%
COc1ccc(-c2cc(-c3ccc(N)cc3)nc(N)c2C#N)cc1OC	7.06%
Cc1nc([N+](=O)[O-])c(NCCCO)n1Cc1ccccc1	-2.13%
COc1ccccc1CNC(=O)C1CCN(c2nc3ccccc3o2)CC1	-3.62%
CCCCN(CC)C(=O)c1ccc2c(c1)OCO2	-2.36%
N=c1c2c(-c3ccccc3)c(-c3ccccc3)n(Cc3ccccc3)c2ncn1CCCO	73.2% (active)
CCOc1ccccc1Nc1ccc(C(=O)O)cc1[N+](=O)[O-]	3.86%
CCn1c(COc2ccccc2)nnc1SCC(=O)NCc1ccco1	-4.68%
O=C(Cc1coc2ccc3ccccc3c12)NCc1cccs1	1.1%
Cc1ccc(N2C(=O)C3CC3C2=O)cc1 (centres undefined)	-4.56%
COc1cc(NC(=O)c2cc([N+](=O)[O-])ccc2Br)ccc1NC(=O)c1ccco1	30.1% (active)
Cc1ccc(SCC(=O)c2sc(-c3ccccc3)nc2C)cc1	8.05%
CCc1nc(Nc2ccc3nccnc3c2)c2oc3ccccc3c2n1	-0.08%
COc1ccc(C(=O)O/N=C(\N)Cc2ccc(Cl)cc2Cl)cc1OC	-3.58%
O=C(c1cc(-c2cccc(O)c2)on1)N1CCc2ccccc2C1	2.12%
CCCCC(=O)Nc1nc(C)c(-c2csc(Nc3ccc(Cl)cc3)n2)s1	4.16%
O=C(Nc1cccc(F)c1)c1ccc(S(=O)(=O)N2CCCC2)cc1	-0.82%

Structure (SMILES)	inhibition
Cc1nc2cc(NC(=O)NC3CC3)ccc2n1C	-0.07%
CC(=O)N(CC1CCCO1)C1(C(=O)NC2CCCC2)CCCCC1 (centres undefined)	1.44%
CCOC(=O)/C(=N\Nc1ccccc1Cl)N(C)C1CCS(=O)(=O)C1 (centres undefined)	-1.74%
COc1cc2c(cc1/C=C1/NC(=O)N(c3ccccc3)C1=O)OCO2	6.09%
CCSC1=NCCN1S(=O)(=O)c1ccc(F)cc1	-1.87%
O=c1oc2c(CN3CCCCC3)c(O)ccc2c2c1CCCCC2	6.84%
Cc1ccc(NC(=O)C(=O)NCC2CCN(C(=O)c3cccc([N+](=O)[O-])c3)CC2)cc1	-1.84%
Cc1cccc2cc(CN(Cc3cccs3)C(c3nnnn3C3CCCC3)C(C)C)c(=O)[nH]c12 (centres undefined)	14.5%
COc1ccc(-c2cc(C(=O)n3cnc4ccccc43)c3ccccc3n2)cc1	26.2% (active)
O=C(Nc1nc2ccc([N+](=O)[O-])cc2s1)c1ccc(S(=O)(=O)N2CCCc3ccccc32)cc1	-0.71%
COC(=O)c1ccc(C(NC(=O)OCc2ccccc2)/C(C)=C/[C@@H](C)C(=O)NCc2ccc(OC)c(OC)c2)cc1 (some centres undefined)	21.5% (active)
COC(=O)c1cc(C(=O)CSc2nc(C)cc(C)n2)ccc1O	-2.7%
O=C(Nc1ccc(NC(=O)c2ccco2)c(Cl)c1)c1cccc([N+](=O)[O-])c1	0.59%
CC(=O)N1CCN(CC(=O)Nc2ccc(SC(F)F)cc2)CC1	4.16%
O=C(CSc1cccc[n+]1[O-])c1ccc(Cl)cc1	0.77%
O=C(CCc1nnc(CCCCc2ccccc2)o1)NC(c1cccnc1)C(F)(F)F (centres undefined)	3.83%
CC(Oc1ccccc1F)C(=O)NN (centres undefined)	2.86%
Cc1ccc(C(C(=O)NCc2ccco2)N(CC2CCCO2)C(=O)Cn2nnc3ccccc32)cc1 (centres undefined)	2.99%
Cc1nn(Cc2ccccc2)c(C)c1C(=O)NCCN1C(=O)S/C(=C\c2ccc(F)cc2)C1=O	-0.53%
Cc1ccc(Cn2c(NC(=O)c3ccco3)nc3ccccc32)cc1	24.1% (active)
Cc1ccc(O)c(CCc2ccccc2)n1	1.07%
COc1ccc2nc(SCc3ccccc3)nc(C)c2c1	4.78%

Source: PubChem BioAssay AID1040 (The Scripps Research Institute Molecular Screening Center, 2008)
